Hits are enriched below; roughly 3.2% of the tested compounds scored in any of these assays.
TRPML3 ag: human TRPML3 channel agonists, primary screen, cell-based, HEK293 TRPML3-YFP, Fluo-8 calcium fluorescence, 3 µM; Mucolipin-3 (Homo sapiens), Q8TDD5; 100% = the carbachol control signal; activation, % at 3 µM; hit rate 0.29% among 220,000; AID 1448, 2008;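 active means activation above its plate's cutoff, the mean activation of the plate's test wells plus 3 SD, cut at about 12% in these data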
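Test system: TRPML3-YFP stable HEK293 cells. Doses: single point at 3 µM. Incubation: dye loading 1 h 37 °C then 30 min ambient, 125 s read. Signal: Fluo-8 calcium dye fluorescence, ex 470-495, em 515-575 nm. Measure: percent activation from peak-to-basal fluorescence ratio, scaled between DMSO and carbachol.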
zfTRPN1 agonist: zebrafish TRPN1 channel agonists, primary screen, cell-based, HEK293, calcium fluorescence. hit rate 0.18% among 220,000. activation, % at 3 µM. HEK293 zebrafish TRPN1-YFP, Fluo-8 calcium fluorescence; 100% = response to 87 µM carbachol;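 active means activation above its plate's cutoff, the mean activation of test wells on that plate plus 3 SD, cut at about 19% in these data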
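Assay system: Zebrafish TRPN1-YFP in HEK293 cells | Incubation: Dye loading 1 h at 37 °C, then 30 min room temperature | Measured by: Kinetic Fluo-8 fluorescence, ex 470-495, em 515-575 nm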
GPR7 antag: GPR7 receptor antagonists, primary screen, cell-based, fluorescence, single concentration | GPR7-expressing cells, fluorescence antagonist assay | inhibition, % at 4.4 µM | hit rate 1.1% among 290,000; in the data active means inhibition above about 16%, passing the limit was not always enough;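 further: cells stimulated with the agonist NPW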
Target sequence (P48145 whole entry, looked up): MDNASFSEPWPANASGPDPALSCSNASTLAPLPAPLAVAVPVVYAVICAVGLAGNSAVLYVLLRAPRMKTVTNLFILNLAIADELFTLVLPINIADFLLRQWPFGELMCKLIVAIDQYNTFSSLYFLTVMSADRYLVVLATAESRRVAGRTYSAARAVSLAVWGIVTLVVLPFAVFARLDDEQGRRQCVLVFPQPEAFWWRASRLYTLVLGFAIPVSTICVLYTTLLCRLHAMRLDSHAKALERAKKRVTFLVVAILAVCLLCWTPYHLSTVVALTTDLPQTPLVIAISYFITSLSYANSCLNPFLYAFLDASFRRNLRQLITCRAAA
OX1R antag-1: OX1R (HCRTR1) antagonists, primary screen, fluorescence, CHO/OX1R cells, Fluo-8 calcium, orexin A; Fluo-8 calcium fluorescence; inhibition, % at 5 µM; hit rate 0.43% among 330,000; AID 434989, 2010;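 active means inhibition above its plate's threshold, mean inhibition of all tested compounds on the plate plus 3 SD, cut at about 37% in these data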
OX1R antag-2: antagonists of human orexin 1 receptor (OX1R); hit rate 1.8% among 330,000; AID 485270, 2010; OX1R-expressing cells, FRET antagonist read-out; Orexin/Hypocretin receptor type 1 (Homo sapiens), O43613; inhibition, % at 6.6 µM; in the data active means inhibition mostly above about 38%, no sharp cut-off; inactive means mostly below about 40%
CHO parental Ca: ATP-evoked calcium signal inhibitors, parental CHO, primary screen, counter-screen for OX1R antagonist project, cell-based, fluorescence, Fluo-8 calcium dye. hit rate 0.63% among 330,000. parental CHO-K1, ATP-induced calcium, Fluo-8 fluorescence. inhibition, % at 5.6 µM;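 active means inhibition above that plate's mean sample inhibition plus 3 SD, cut at about 26% in these data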
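material = parental CHO cells | also added = ATP as calcium-mobilizing challenge | dosing = single point at 5.6 µM | detection = intracellular calcium via Fluo-8 no-wash fluorescent dye | read-out = % inhibition | benchmarks = low control ATP plus DMSO, high control DMSO only | repeats = one well per compound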
Hits are given with their value.

`COc1ccc(S(=O)(=O)N2CCCCC2)cc1NC(=O)CCNC(=O)c1ccc(Cl)cc1` gave OX1R antag-1 inactive, OX1R antag-2 inactive and CHO parental Ca inactive.
COc1ccc(/C=C/c2cc[n+](C(=O)Cc3ccccc3)cc2)cc1 was read as TRPML3 ag inactive, zfTRPN1 agonist inactive, GPR7 antag inactive, OX1R antag-1 inactive, OX1R antag-2 73 and CHO parental Ca inactive.
`N=c1c(S(=O)(=O)c2ccccc2)cc2c(=O)n3ccccc3nc2n1CCCN1CCOCC1` gave GPR7 antag inactive, OX1R antag-1 inactive, OX1R antag-2 46 and CHO parental Ca inactive.
O=C(COc1ccc(Br)cc1)Nc1ccc2c(c1)C(=O)NC2=O was read as TRPML3 ag inactive, zfTRPN1 agonist inactive, GPR7 antag inactive, OX1R antag-1 inactive, OX1R antag-2 inactive and CHO parental Ca inactive.
For O=C(COC(=O)Cc1ccccc1F)Nc1ccccc1[N+](=O)[O-] the results were OX1R antag-1 inactive, OX1R antag-2 inactive and CHO parental Ca inactive.
For CC(=O)N[C@@H](Cc1c[nH]c2ccccc12)C(=O)NCc1ccccc1 the results were GPR7 antag inactive, OX1R antag-1 inactive, OX1R antag-2 inactive and CHO parental Ca inactive.
For CCCN1C(=O)c2ccc(C(=O)Nc3nccs3)cc2C1=O the results were TRPML3 ag inactive, zfTRPN1 agonist inactive, GPR7 antag inactive, OX1R antag-1 inactive, OX1R antag-2 45 and CHO parental Ca inactive.
Screening CN(C)S(=O)(=O)c1cc(NC(=O)COC(=O)CCSc2ccc(Cl)cc2)ccc1Cl returned TRPML3 ag inactive, zfTRPN1 agonist inactive, GPR7 antag 21, OX1R antag-1 inactive, OX1R antag-2 inactive and CHO parental Ca inactive.
For CCOC(=O)Cc1csc(NC(=O)Cc2ccccc2[N+](=O)[O-])n1 the results were TRPML3 ag inactive, zfTRPN1 agonist inactive, GPR7 antag inactive, OX1R antag-1 inactive, OX1R antag-2 inactive and CHO parental Ca inactive.
`CC1CCC(C(C)C)C(OC(=O)CSc2nccc(=O)[nH]2)C1` (centres undefined) gave TRPML3 ag inactive, zfTRPN1 agonist inactive, GPR7 antag inactive, OX1R antag-1 inactive, OX1R antag-2 inactive and CHO parental Ca inactive.
`N#CCc1nc(CSc2nc3ccccc3s2)cs1` gave TRPML3 ag inactive, zfTRPN1 agonist inactive, GPR7 antag 16, OX1R antag-1 inactive, OX1R antag-2 inactive and CHO parental Ca inactive.
COc1ccc(NC(=O)/C(Cl)=C(/Cl)S(=O)Cc2ccccc2)cn1 (centres undefined) was read as TRPML3 ag inactive, zfTRPN1 agonist inactive, GPR7 antag 40.2, OX1R antag-1 inactive, OX1R antag-2 inactive and CHO parental Ca inactive.
`c1ccc(-c2c(-c3ccccc3)n(Cc3ccco3)c3ncnc(NCCCn4ccnc4)c23)cc1` gave TRPML3 ag inactive, zfTRPN1 agonist inactive, GPR7 antag inactive, OX1R antag-1 inactive, OX1R antag-2 53 and CHO parental Ca inactive.
Screening O=C(Nc1ccc(Cl)cc1Cl)NC1CCN(S(=O)(=O)c2ccc(F)cc2)CC1 returned TRPML3 ag inactive, zfTRPN1 agonist inactive, GPR7 antag inactive, OX1R antag-1 inactive, OX1R antag-2 inactive and CHO parental Ca inactive.
For CCOC(=O)CSc1nc(N2CCOCC2)c2c(c1C#N)CC(C)(C)N(C)C2 the results were TRPML3 ag inactive, zfTRPN1 agonist inactive, GPR7 antag inactive, OX1R antag-1 inactive, OX1R antag-2 46 and CHO parental Ca inactive.
`CC(NC(=O)OC(C)(C)C)C(=O)NC(CCC(=O)OCc1ccccc1)C(N)=O` (centres undefined) gave TRPML3 ag inactive, zfTRPN1 agonist inactive, GPR7 antag inactive, OX1R antag-1 inactive, OX1R antag-2 inactive and CHO parental Ca inactive.
Cc1ccc(NC(=O)CSc2ncnc3ccccc23)cc1S(=O)(=O)N1CCOCC1 was read as TRPML3 ag inactive, zfTRPN1 agonist inactive, GPR7 antag inactive, OX1R antag-1 inactive, OX1R antag-2 inactive and CHO parental Ca inactive.
Screening COc1ccc([C@H]2/C=C\CN(S(=O)(=O)c3cccc4cccnc34)[C@@H](C)C(=O)N2Cc2ccc(F)cc2)cc1 returned OX1R antag-1 inactive, OX1R antag-2 70 and CHO parental Ca inactive.
`CC(/C=N\NC(=O)c1ccc2c(c1)OCO2)c1ccccc1` (centres undefined) gave GPR7 antag inactive, OX1R antag-1 inactive, OX1R antag-2 inactive and CHO parental Ca inactive.
O=C(O)CCSc1nc2ccccc2s1 was read as TRPML3 ag inactive, zfTRPN1 agonist inactive, GPR7 antag inactive, OX1R antag-1 inactive, OX1R antag-2 inactive and CHO parental Ca inactive.
CC(Oc1ccccc1Cl)C(=O)Nc1ccc(S(=O)(=O)N2CCCC2)cc1 (centres undefined) was read as OX1R antag-1 inactive, OX1R antag-2 inactive and CHO parental Ca inactive.
`COc1ccc(OC)c(C(c2nnnn2C2CCCC2)N2CCN(c3ccc(F)cc3)CC2)c1` (centres undefined) gave TRPML3 ag inactive, zfTRPN1 agonist inactive, GPR7 antag 18, OX1R antag-1 inactive, OX1R antag-2 inactive and CHO parental Ca inactive.
Screening CC(C)(C)c1ccc(NC(=O)Nc2ccc(F)cc2)cc1 returned TRPML3 ag inactive, zfTRPN1 agonist inactive, GPR7 antag 23.6, OX1R antag-1 64.3, OX1R antag-2 inactive and CHO parental Ca 62.0.
Screening O=[N+]([O-])c1ccc(-c2nnc(CNC3CCCC3)o2)cc1 returned TRPML3 ag inactive, zfTRPN1 agonist inactive, GPR7 antag inactive, OX1R antag-1 inactive, OX1R antag-2 63.4 and CHO parental Ca inactive.
For O=C1Nc2ccccc2C12NCCc1c2[nH]c2ccccc12 (centres undefined) the results were TRPML3 ag inactive, zfTRPN1 agonist inactive, GPR7 antag inactive, OX1R antag-1 inactive, OX1R antag-2 inactive and CHO parental Ca inactive.
For COc1ccc(NC(=O)CS(=O)(=O)c2cn(CC(=O)N3CCOCC3)c3ccccc23)cc1 the results were TRPML3 ag inactive, zfTRPN1 agonist inactive, GPR7 antag inactive, OX1R antag-1 inactive, OX1R antag-2 inactive and CHO parental Ca inactive.
Screening Cn1c(SCC(=O)NC2(C#N)CCCCC2)nnc1-c1cccnc1 returned GPR7 antag inactive, OX1R antag-1 inactive, OX1R antag-2 inactive and CHO parental Ca inactive.
For CN(C(=O)COC(=O)c1ccccc1NCc1ccco1)c1c(N)n(Cc2ccccc2)c(=O)[nH]c1=O the results were OX1R antag-1 inactive, OX1R antag-2 63.8 and CHO parental Ca inactive.

Screens as filed in PubChem BioAssay.
